Compound activity as filed in PubChem.
MT1-MMP txn act: MT1-MMP promoter reporter activation – cell-based, luciferase luminescence, primary screen | AID 750, 2007 | HT1080 MT1-MMP promoter luciferase reporter, overnight; stronger effect = higher value | activation factor at 10 µM | actives 0.16% (n = 86,000);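 active means activation factor of at least 2 for MT1-MMP transcription at 10 µM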
HEK293 NFkB inh: inhibitors of PMA/ionomycin-induced NF-kB reporter, primary screen, antigen receptor NF-kB inhibitor project, cell-based, HEK-293 luciferase reporter, luminescence. HEK-293 NF-kB luciferase reporter. inhibition, % at 3 µM. actives 0.21% (n = 62,000);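 active means inhibition above the mean of all tested compounds plus 3 SD, cut at about 40% in these data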;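 further: 0% = stimulated DMSO wells and 100% = 10 µM reference inhibitor 5653914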
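Signal: luciferase luminescence; Material: HEK-293 cells with stable firefly luciferase reporter driven by four HIV NF-kB elements; Probe or stimulus: PMA with ionomycin; Replication: tested once; Times: 1 h compound pretreatment, then 16 h stimulation at 37 °C, 5% CO2; Benchmarks: DMSO and 10 µM reference inhibitor; Evaluation: per-plate % inhibition versus controls.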
SF-1 act: activators of human SF-1, primary screen, cell-based, CHO-K1, Gal4-SF-1 LBD, luciferase luminescence; Steroidogenic factor 1 (Homo sapiens), Q13285; actives 1.9% (n = 65,000); CHO-K1 Gal4-SF-1 LBD luciferase reporter; % increase over DMSO SF-1-specific signal; AID 522, 2006; activation, % at 10 µM;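 active means activation above the mean activation of all tested compounds plus 3 SD, cut at about 50% in these data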
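Test system: transient Gal4-SF-1 LBD reporter, CHO-K1; Amount: 4,000 CHO-K1 cells per well; Doses: 10 µM only; Timing: compound exposure 20 h at 37 °C; Signal: luciferase light emission; Read-out basis: percent activation relative to DMSO median and mock-transfected background; Control set: DMSO negative control and −SF1 background wells; Replicates: one test per compound.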
RORA act: activators of orphan receptor RORA, primary screen, cell-based, luminescence | Nuclear receptor ROR-alpha (Homo sapiens), P35398 | CHO-K1 Gal4-RORA LBD luciferase reporter; percent increase over mock-subtracted basal signal | activation, % at 10 µM | actives 1.5% (n = 65,000) | AID 560, 2006;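 active means activation above the mean of all tested compounds plus 3 SD, cut at about 49% in these data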;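 further: 0% = DMSO-treated RORA cells and 100% = added signal equal to DMSO minus mock-transfected cells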
Target sequence (P35398 whole entry, looked up, the tested form may be a part): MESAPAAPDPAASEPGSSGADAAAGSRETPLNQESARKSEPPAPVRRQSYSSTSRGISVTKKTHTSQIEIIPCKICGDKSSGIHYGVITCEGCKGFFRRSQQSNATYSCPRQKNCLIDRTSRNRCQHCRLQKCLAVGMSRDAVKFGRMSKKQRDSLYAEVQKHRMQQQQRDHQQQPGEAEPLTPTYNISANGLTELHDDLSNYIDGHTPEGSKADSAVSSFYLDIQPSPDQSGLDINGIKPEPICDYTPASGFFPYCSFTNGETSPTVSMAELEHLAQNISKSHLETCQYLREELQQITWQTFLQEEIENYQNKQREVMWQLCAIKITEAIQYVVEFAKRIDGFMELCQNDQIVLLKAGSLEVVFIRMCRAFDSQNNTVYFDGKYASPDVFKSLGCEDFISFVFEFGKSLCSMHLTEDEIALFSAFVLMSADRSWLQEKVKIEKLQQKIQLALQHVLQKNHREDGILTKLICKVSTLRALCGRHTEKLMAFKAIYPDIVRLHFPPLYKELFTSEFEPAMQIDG
Jurkat viability: cytotoxicity toward Jurkat T cells, primary screen, cytotoxicity control, cell-based, Jurkat E6.1, 60K MLSMR library. Jurkat E6.1 viability, ATP luminescence, 48 h. inhibition, % at 4 µM. actives 1.2% (n = 56,000). AID 463, 2006;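 active means inhibition above the mean inhibition of all tested compounds plus 3 SD, cut at about 28% in these data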
The depositor's hits bear a star; nt = no result shown. A selection: hits, their analogues and other compounds. The true share with any hit is near 2.8%.

SMILES	MT1-MMP txn act	HEK293 NFkB inh	SF-1 act	RORA act	Jurkat viability
O=C(Nc1ccc2oc(-c3ccccc3Cl)nc2c1)c1ncn[nH]1	0.8	-40	76*	62*	-2
CCCCCNC(=O)c1ccc2c(=O)[nH]c3c(C(=O)NCC4CCCO4)sc(=S)n3c2c1 (centres undefined)	1.1	0	-5	9	9
CCc1ccccc1Nc1ccc(C(=O)O)cc1N	1.6	11	60*	15	6
CCN(CC)C(=O)c1ccc2c(c1)N(Cc1ccccc1)C(=O)CS2=O (centres undefined)	1.1	2	13	-23	-3
Cc1cnc(NC(=O)COc2ccccc2)s1	1.1	-29	82*	54*	-6
CCN(CC)C(=O)c1sc2nc(-c3ccc(OC)cc3)cn2c1C	1.5	-36	80*	98*	2
COC(=O)[C@H](CCSC)NC(=O)Nc1ccc(C)c(C)c1	1.1	11	9	-20	2
O=C(CSc1nnc(Cc2cc(=O)[nH]c(=O)[nH]2)n1-c1ccccc1)N1CCCCC1	1.2	3	-5	6	-7
CC(=O)Nc1sc2c(c1C#N)CCCCC2	1.2	-2	10	-5	-1
COc1ccc(NC(=O)c2cnc(C)cn2)c2ncccc12	0.8	2	0	-17	62*
O=C(Nc1nc2c(s1)CCCC2)c1cccs1	0.7	-46	-6	-22	15
Nn1cnnc1SCC(=O)Nc1ccc(C2CCCCC2)cc1	1.7	-8	54*	40	7
COc1ccc(-c2cc(C#N)nc(N3CCNCC3)n2)cc1	1.1	nt	nt	nt	nt
O=C(Nc1ccc2c(c1)oc1ccccc12)c1ccc2c(c1)OCO2	1.2	-9	38	34	4
Cc1cccc(-n2ccnc2SCC(=O)Nc2nccs2)c1	1.6	-1	60*	-13	2
COc1ccc(S(=O)(=O)Nc2cc(Cl)ccc2OC)cc1	0.4	28	6	1	76*
O=S(=O)(Cc1nc2ccccc2s1)c1ccccc1	1.6	-22	110*	50*	10
COc1cc(S(=O)(=O)N(Cc2ccco2)C2CCCC2)ccc1-n1cnnn1	1.1	3	-5	-19	0
O=C(CSc1nc(-c2ccco2)cc(C(F)(F)F)n1)Nc1ccc2c(c1)OCO2	1.3	16	15	8	29*
Cn1c(-c2ccc(C(C)(C)C)cc2)n[nH]c1=S	1.4	2	2	46	0
COc1ccccc1OC(=O)c1ccc2nsnc2c1	1.3	9	8	-18	1
O=C(CC1CCCC1)Nc1nnc(C2CC2)s1	1.2	18	15	16	-2
CC(C)c1ccc2oc(-c3ccc(NC(=O)c4ncn[nH]4)cc3)nc2c1	1	-47	66*	33	-6
O=C(NC(Cc1c[nH]c2ccccc12)c1nnc2n1CCCCC2)c1cccs1 (centres undefined)	1.1	11	1	-6	7
CCOC(=O)N1CCN(CC(=O)Nc2c(C(=O)OC)[nH]c3cc(C)ccc23)CC1	1.1	nt	nt	nt	nt
SMILES	MT1-MMP txn act	HEK293 NFkB inh	SF-1 act	RORA act	Jurkat viability
OC1(C(F)(F)F)CC(O)(C(F)(F)F)n2nc(-c3ccccc3)cc2N1 (centres undefined)	1.2	16	-2	4	-8
CCSc1nnc(NC(=O)c2cc(C)oc2C)s1	1.4	-41	76*	60*	-8
c1coc(C2Nc3ccccc3-c3nc4ccccc4n32)c1 (centres undefined)	1.3	0	76*	71*	nt
Cc1cccc(N2CCN(c3cccc(C)c3)C2c2cccnc2)c1	1.2	7	-2	-17	94*
CC(NS(C)(=O)=O)C(c1cccs1)N1CCN(Cc2ccccc2)CC1 (centres undefined)	1.1	2	-3	15	-4
Clc1cc(Cl)c(OCc2nc(-c3ccccn3)no2)cc1Cl	1.4	-50	34	52*	-1
CN(C)C=Nc1ccc2nn(-c3ccccc3)nc2c1	1.4	-38	74*	48	-4
CCc1nnc(NC(=O)C2COc3ccccc3O2)s1 (centres undefined)	1.1	nt	nt	nt	nt
COc1ccc(-c2noc(N(C)CC(=O)Nc3cccc(C(F)(F)F)c3)n2)cc1	1	2	44	52*	-2
Cc1ccc(OCC(=O)Nc2ccc(S(=O)(=O)N3CCN(C)CC3)cc2)cc1	1.3	nt	nt	nt	nt
CCSc1nc2sc3c(c2c(=O)n1C1CCCCC1)CCN(C)C3	0.9	nt	14	-23	nt
CCOC(=O)C1CCN(C(=O)c2cccnc2)CC1	1.1	20	-8	-8	6
COc1ccccc1-c1nc(-c2ccncc2)no1	1	-28	10	58*	6
CCN(c1ccccc1)S(=O)(=O)c1ccc(Oc2ccc(-n3ccnc3)cc2)nc1	0.6	98*	41	-28	13
CCOC(=O)N1CCC(Nc2c(N3CCN(c4cccc(C(F)(F)F)c4)CC3)c(=O)c2=O)CC1	1.1	12	-20	15	-2
COC(=O)c1ccc(Nc2ncnc3c2cnn3-c2cccc(C)c2)cc1	1	-2	1	1	3
COc1ccc(C)cc1S(=O)(=O)N(C)CC(=O)NC1CC1	1	nt	nt	nt	nt
c1ccc(CCCc2nc(-c3ccccn3)no2)cc1	1.1	-5	57*	50*	-3
CCCCNS(=O)(=O)c1ccc(OC)c(Cl)c1Cl	1	nt	nt	nt	nt
C=CCn1c(SCC(=O)Nc2cccc(OC)c2)nnc1-c1cccnc1	1.2	5	-15	6	-4
Cc1ccc(N(CC(O)CON=C2c3ccccc3-c3ccccc32)S(C)(=O)=O)cc1 (centres undefined)	1	nt	nt	nt	nt
CCOc1ccc(C2C=C(c3ccccc3)Nc3nnnn32)cc1 (centres undefined)	1.5	-3	41	56*	-2
CC1(C)Cc2nc3sc4c(=O)n(CC(=O)NCc5ccco5)cnc4c3cc2CO1	1.3	11	62*	40	nt
O=C(Nc1ccc2c(c1)OCO2)c1cnn2cccnc12	1.1	-23	70*	61*	-2
CC(C)(C)C(=O)Nc1cccc(-c2nnc(-c3cccc(NC(=O)C(C)(C)C)c3)o2)c1	1.1	nt	nt	nt	nt
CC(=O)Nc1ccc2oc(-c3cc(F)c(F)cc3Cl)nc2c1	nt	-40	53*	52*	-3
COc1ccccc1OCc1nc2ccccc2[nH]1	1.1	-28	53*	54*	-2
OC1(c2ccc3c(c2)OCO3)CCN(Cc2ccccn2)CC1	1.1	1	-13	1	4
COc1ccccc1C1CN(c2ccc(F)cc2F)N=C1c1cccs1 (centres undefined)	1	nt	nt	nt	nt
COc1ccc(Cl)cc1S(=O)(=O)N1CCCC1	1.1	nt	nt	nt	nt
